Measured values: ChEMBL document CHEMBL1122996, “Interactions of apomorphine with serum and tissue proteins” (J Med Chem, 1985)
Values joined by “and” are separate entries in the source; they are usually repeats but may differ in a detail not shown here. Equal values may be shown once.

Legend:
Mus musculus [1] = organism: Mus musculus; experiment: Radio activity of [3H]-l in mice in GI tract with its contents on 14 days; format: functional, Gastrointestinal tract
Method in brief: (§1)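 Male CD-1 mice (~35 g, n=10 per group) received apomorphine 30 mg/kg with [3H]-apomorphine (0.153 mCi/kg) ip, once or daily for 14 days. Killed 24 h after the last dose; GI tract (with contents or washed with distilled water), liver and kidney (rinsed of blood) and skeletal tissue taken. Radioactivity given as % of total dose; skeletal tissue as % dose/g wet weight.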

Mus musculus [2] = organism: Mus musculus; experiment: Radio activity of [3H]-l in mice liver on 14 days; format: functional; method in brief: as §1
Mus musculus [3] = organism: Mus musculus; experiment: Percentage of covalently bound total in striatum of mouse; format: functional
Method in brief: (§2)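 Male CD-1 mice (~35 g, n=10) given apomorphine 30 mg/kg with [3H]-apomorphine (0.153 mCi/kg) ip daily for 14 days, killed 24 h after the last dose. Plasma from infraorbital sinus; brain split into striatum, cerebellum, forebrain without striatum. Protein-bound radioactivity expressed as µg/g protein (albumin equivalent; plasma µg/mL) and as % of total tissue radioactivity.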

Mus musculus [4] = organism: Mus musculus; experiment: Radio activity accumulation in cerebellum (Excreatable reactivity) on day 1; format: functional
Method in brief: (§3)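 Male CD-1 mice (~35 g, n=10 per group) given apomorphine 30 mg/kg fortified with [3H]-apomorphine (0.153 mCi/kg) ip, either once or daily for 14 days. Sampled 24 h after the last dose: plasma from infraorbital sinus (extractable and nonextractable radioactivity) and brain regions (striatum, cerebellum, forebrain without striatum). Radioactivity expressed as µg apomorphine equivalent per mL or per g […].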

Rattus norvegicus [5] = organism: Rattus norvegicus; experiment: Percentage binding to rat plasma proteins at 0.01 ug/mL concentration of the compound; format: cell-free
Method in brief: (§4)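 Plasma came from male Sprague-Dawley rats (~450 g, ether, vena cava blood, lithium heparin) or from six mature female swine (jugular catheter, heparinized). It was spiked with 1-HCl (10 ng–50 µg/mL) containing 0.5 mCi/mL [³H]-1. Samples were ultrafiltered as for human plasma, and the ultrafiltrate was analysed by HPLC peak-collection LSC. N = 4.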

Albumin [6] = molecular target: T1, Albumin (Bos taurus, UniProt P02769); experiment: Covalent binding of compound to serum albumin after 1 hr when the level of [8,9-3H2]-1is 2.7 dpm *10e6 expressed as mol of drug/mol of serum albumin; settings: cattle
Method in brief: (§5)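 BSA (32 mg) with 2 mg apomorphine HCl hemihydrate plus tritiated [8,9-3H2]apomorphine at the level stated, in pH 7.4 phosphate buffer, 2.1 mL total, incubated 1 h. Incubates were extracted twice with ethyl acetate. Protein-bound radioactivity was measured by LSC after one of three workups: perchloric acid precipitation with repeated trifluoroacetic acid-ethanol washes; Sephadex G-25 gel filtration in 1% sodium lauryl sulfate buffer; or 4-day dialysis.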

Mus musculus [7] = organism: Mus musculus; experiment: Ratio of accumulation of radioactivity from 14 to 1 day in cerebellum; format: functional
Method in brief: (§6)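 Male CD-1 mice (~35 g, 10 per group) received 1 at 30 mg/kg ip with [³H]-1 (0.153 mCi/kg), once or daily for 14 days, with free access to food and water. At 24 h after the last dose, plasma (infraorbital sinus), brain regions, kidney, liver and GI tract were taken for radioactivity counting. The accumulation ratio is radioactivity after 14 doses divided by radioactivity after 1 dose.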

Albumin [8] = molecular target: T1, Albumin; experiment: (§7) Covalent binding of compound to serum albumin after 1 hr when the level of [8,9-3H2]-1is 2.6 dpm *10e6; settings: cattle; method in brief: as §5
Mus musculus [9] = organism: Mus musculus; experiment: Radio activity accumulation in nonextractable radioactivity in plasma brain striatum (Excreatable reactivity) on day 1; format: functional; method in brief: as §3
Sus scrofa [10] = organism: Sus scrofa; experiment: Percentage binding to swine plasma proteins at 0.10 ug/mL concentration of the compound; format: cell-free; method in brief: as §4
Sus scrofa [11] = organism: Sus scrofa; experiment: Percentage binding to swine plasma proteins at 100 ug/mL concentration of the compound; format: cell-free
Mus musculus [12] = organism: Mus musculus; experiment: Ratio of accumulation of radioactivity from 14 to 1 day in extractable reactivity in plasma; format: functional; method in brief: as §6
Mus musculus [13] = organism: Mus musculus; experiment: Ratio of accumulation of radioactivity from 14 to 1 day in washed gastro intestinal track; format: functional; method in brief: as §6
Mus musculus [14] = organism: Mus musculus; experiment: Radio activity accumulation in plasma (Excreatable reactivity) on day 1; format: functional; method in brief: as §3
Albumin [15] = molecular target: T1, Albumin; experiment: Covalent binding of compound to serum albumin after 1 hr when the level of [8,9-3H2]-1is 2.3 dpm *10e6; settings: cattle; method in brief: as §5
Sus scrofa [16] = organism: Sus scrofa; experiment: Percentage binding to swine plasma proteins at 50 ug/mL concentration of the compound; format: cell-free; method in brief: as §4
Albumin [17] = molecular target: T1, Albumin; experiment: Covalent binding of compound to serum albumin after 1 hr when the level of [8,9-3H2]-1is 2.2 dpm *10e6 expressed as mol of drug/mol of serum albumin; settings: cattle; method in brief: as §5
Mus musculus [18] = organism: Mus musculus; experiment: Ratio of accumulation of radioactivity from 14 to 1 day in plasma contents; format: functional; method in brief: as §6
Mus musculus [19] = organism: Mus musculus; experiment: Percentage of covalently bound total in forebrain without striatum of mouse; format: functional; method in brief: as §2
Albumin [20] = molecular target: T1, Albumin; experiment: Covalent binding of compound to serum albumin after 1 hr when the level of [8,9-3H2]-1is 2.7 dpm *10e6; settings: cattle; method in brief: as §5
Sus scrofa [21] = organism: Sus scrofa; experiment: Percentage binding to swine plasma proteins at 5.0 ug/mL concentration of the compound; format: cell-free; method in brief: as §4
Albumin [22] = molecular target: T1, Albumin; experiment: Covalent binding of compound to serum albumin after 1 hr when the level of [8,9-3H2]-1is 2.3 dpm *10e6 expressed as mol of drug/mol of BSA; settings: cattle; method in brief: as §5
Mus musculus [23] = organism: Mus musculus; experiment: Radio activity of [3H]-l in mice liver on day 1; format: functional; method in brief: as §1
Albumin [24] = molecular target: T1, Albumin; experiment: Covalent binding of compound to serum albumin after 1 hr when the level of [8,9-3H2]-1is 2.6 dpm *10e6 expressed as mol of drug/mol of serum albumin; settings: cattle; method in brief: as §5
Sus scrofa [25] = organism: Sus scrofa; experiment: Percentage binding to swine plasma proteins at 20.0 ug/mL concentration of the compound; format: cell-free; method in brief: as §4
Albumin [26] = molecular target: T1, Albumin; experiment: as §7; settings: cattle; method in brief: as §5; remark: listed apart in the source
Mus musculus [27] = organism: Mus musculus; experiment: Ratio of accumulation of radioactivity from 14 to 1 day in kidney; format: functional; method in brief: as §6
Mus musculus [28] = organism: Mus musculus; experiment: Radio of accumulation of radioactivity from 14 to 1 day in nonextractable radioactivity in plasma brain; format: functional; method in brief: as §6
Mus musculus [29] = organism: Mus musculus; experiment: Radio activity covalently bound to forebrain without striatum of mouse brain; format: functional; method in brief: as §2
Rattus norvegicus [30] = organism: Rattus norvegicus; experiment: Percentage binding to rat plasma proteins at 1 ug/mL concentration of the compound; format: cell-free; method in brief: as §4
Rattus norvegicus [31] = organism: Rattus norvegicus; experiment: Percentage binding to rat plasma proteins at 0.10 ug/mL concentration of the compound; format: cell-free; method in brief: as §4
Homo sapiens = organism: Homo sapiens; experiment: Percentage binding to human plasma proteins was determined by measuring HPLC peak at 1.00 micro g/ml concentration in plasma; format: cell-free
Method in brief: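 Fresh plasma from fasted healthy human volunteers was spiked with 1-HCl plus [³H]-1 tracer. It was incubated 10 min at 37 °C and ultrafiltered through YMT membranes (1000g, 5 min, 37 °C). Ultrafiltrate was acidified with pH 3.0 acetate buffer containing carrier 1-HCl, argon-flushed and frozen at -15 °C. Phenyl-column HPLC was read by peak-eluate collection LSC, UV peak area, or radiochemical detection. % bound was calculated from total vs ultrafiltrate using a plasma water fraction of 0.93.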

Mus musculus [32] = organism: Mus musculus; experiment: Radio activity of [3H]-l in mice kidney on 14 days; format: functional; method in brief: as §1
Mus musculus [33] = organism: Mus musculus; experiment: Radio activity in skeletal tissue (% dose/g of wet wt) on 14 days; format: functional; method in brief: as §1

T1 sequence (P02769 whole entry): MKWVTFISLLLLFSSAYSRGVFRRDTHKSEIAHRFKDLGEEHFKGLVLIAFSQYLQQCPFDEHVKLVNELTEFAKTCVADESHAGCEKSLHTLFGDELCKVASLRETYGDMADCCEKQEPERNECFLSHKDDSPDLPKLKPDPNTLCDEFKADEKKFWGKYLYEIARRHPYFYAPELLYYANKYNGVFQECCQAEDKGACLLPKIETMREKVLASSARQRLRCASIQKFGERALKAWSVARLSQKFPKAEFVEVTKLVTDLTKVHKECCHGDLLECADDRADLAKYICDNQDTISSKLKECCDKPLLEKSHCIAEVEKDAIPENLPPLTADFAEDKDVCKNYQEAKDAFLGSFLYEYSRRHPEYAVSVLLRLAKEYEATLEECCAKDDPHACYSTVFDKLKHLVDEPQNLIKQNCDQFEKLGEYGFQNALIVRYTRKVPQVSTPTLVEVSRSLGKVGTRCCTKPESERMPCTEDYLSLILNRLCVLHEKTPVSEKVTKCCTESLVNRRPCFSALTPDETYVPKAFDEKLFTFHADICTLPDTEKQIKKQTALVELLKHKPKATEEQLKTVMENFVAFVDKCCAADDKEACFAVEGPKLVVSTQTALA

With CN1CCc2cccc3c2[C@H]1Cc1ccc(O)c(O)c1-3 [APOMORPHINE] the Amount (Mus musculus [1]) was 4.01%, the Amount (Mus musculus [2]) was 0.99% and the Binding (Mus musculus [3]) was 1.65%. The Accumulation (Mus musculus [4]) was 20 µg/g, the Binding (Rattus norvegicus [5]) was 91.3% and the Binding (Albumin [6]) was 4 M of drug (M of BSA)-1 and 5.9 M of drug (M of BSA)-1. For the same compound, the Ratio (Mus musculus [7]) was 2.9, the Binding (Albumin [8]) was 8238 dpm mg-1 and 9938 dpm mg-1 and the Accumulation (Mus musculus [9]) was 21.4 µg/g. It also gave a Binding (Sus scrofa [10]) of 93%, a Binding (Sus scrofa [11]) of 85.7% and a Ratio (Mus musculus [12]) of 2.6. For the same compound, the Ratio (Mus musculus [13]) was 9.7, the Accumulation (Mus musculus [14]) was 0.561 µg/mL and the Binding (Albumin [15]) was 6215 dpm mg-1. The Binding (Sus scrofa [16]) was 87%, the Binding (Albumin [17]) was 2.1 M of drug (M of BSA)-1 and the Ratio (Mus musculus [18]) was 2.6. For the same compound, the Binding (Mus musculus [19]) was 1.62%, the Binding (Albumin [20]) was 8465 dpm mg-1 and 12693 dpm mg-1 and the Binding (Sus scrofa [21]) was 90.4%. For the same compound, the Binding (Albumin [22]) was 3.4 M of drug (M of BSA)-1, the Amount (Mus musculus [23]) was 0.38% and the Binding (Albumin [24]) was 4 M of drug (M of BSA)-1 and 4.8 M of drug (M of BSA)-1 and 4.4 M of drug (M of BSA)-1. For the same compound, the Binding (Sus scrofa [25]) was 86.2%, the Binding (Albumin [26]) was 9063 dpm mg-1 and the Ratio (Mus musculus [27]) was 3.1. It also gave a Ratio (Mus musculus [28]) of 2.6, a Binding (Mus musculus [29]) of 1.13 µg/g and a Binding (Rattus norvegicus [30]) of 90.4%. It also gave a Binding (Rattus norvegicus [31]) of 90.4%, a Binding (Homo sapiens) of 96.6% and an Amount (Mus musculus [32]) of 0.331%. For the same compound, the Amount (Mus musculus [33]) was 0.394%.
